We go through 21 molecules from ChEMBL document CHEMBL1133619, “Use of an additional hydrophobic binding site, the Z site, in the rational drug design of a new class of stronger trypanothione reductase inhibitor, quaternary alkylammonium phenothiazines” (J Med Chem, 2000).

Several values for one entry are separate records, joined by “and”; a condition that tells them apart may be missing. Equal values may be shown once. Activity calls are given as the source filed them. The rule behind the calls is not given here.

Assay [1] addresses T1, Trypanothione reductase (Trypanosoma cruzi, UniProt P28593). Briefly: (§1) Inhibitory activity against Trypanosoma cruzi trypanothione reductase.
In assay [2] the target is T1, Trypanothione reductase. Described as §1. The method, boiled down:
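T. cruzi TR, isolated enzyme (3 µg/mL), assayed at 25 °C in 0.02 M HEPES pH 7.25 with 0.15 M KCl, 1 mM EDTA and 0.1 mM NADPH. (ZCGdmapa)2 substrate was used at 0.24, 0.12, 0.06 or 0.03 mM, and Ki was fitted as linear competitive.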
The source holds these as a separate data set.

The test system of assay [3] is Trypanosoma brucei. Briefly: Antiparasitic activity against Trypanosoma brucei. The class given is functional. The note with it: read-out: ED50 (the source's name).
Assay [4] concerns the target T2, Glutathione reductase, mitochondrial (Homo sapiens, UniProt P00390).
T2 sequence (P00390 whole entry): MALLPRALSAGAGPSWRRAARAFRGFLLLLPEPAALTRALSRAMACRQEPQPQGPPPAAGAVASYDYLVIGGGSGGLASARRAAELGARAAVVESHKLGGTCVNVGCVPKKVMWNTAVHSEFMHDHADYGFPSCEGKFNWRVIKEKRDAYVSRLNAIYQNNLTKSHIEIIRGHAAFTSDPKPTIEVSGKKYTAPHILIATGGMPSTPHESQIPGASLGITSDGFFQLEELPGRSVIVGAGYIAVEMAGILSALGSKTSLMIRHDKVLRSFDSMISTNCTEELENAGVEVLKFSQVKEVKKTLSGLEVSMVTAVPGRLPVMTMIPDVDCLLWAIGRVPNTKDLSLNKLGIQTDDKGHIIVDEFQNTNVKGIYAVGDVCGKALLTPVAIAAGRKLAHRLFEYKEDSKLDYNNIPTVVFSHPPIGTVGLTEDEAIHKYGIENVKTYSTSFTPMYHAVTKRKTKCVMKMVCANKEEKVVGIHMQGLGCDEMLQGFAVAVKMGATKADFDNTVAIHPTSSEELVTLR
Briefly: Inhibitory activity against Human Erythrocyte glutathione reductase (GR).

Assay [5] relates to Trypanosoma brucei. Briefly: Activity against Trypanosoma brucei.
The subject of assay [6] is Trypanosoma cruzi. Briefly: Antiparasitic activity against Trypanosoma cruzi at the dose of 1 uM. The class given is functional.
Assay [7] deals with Trypanosoma cruzi. Briefly: Antiparasitic activity against Trypanosoma cruzi at the dose of 3 uM. The class given is functional.
Assay [8] relates to Trypanosoma cruzi. Briefly: Antiparasitic activity against Trypanosoma cruzi. The class given is functional. Conditions: read-out: ED50 (the source's name).
For assay [9], the target named is T3, Glutathione reductase, mitochondrial (Homo sapiens) (UniProt P00390).
T3 sequence (whole entry): T2 sequence (P00390 whole entry)
Briefly: Compound at 1 mM was tested for the inhibition of human erythrocyte glutathione reductase; No inhibition.

T1 sequence (P28593 whole entry): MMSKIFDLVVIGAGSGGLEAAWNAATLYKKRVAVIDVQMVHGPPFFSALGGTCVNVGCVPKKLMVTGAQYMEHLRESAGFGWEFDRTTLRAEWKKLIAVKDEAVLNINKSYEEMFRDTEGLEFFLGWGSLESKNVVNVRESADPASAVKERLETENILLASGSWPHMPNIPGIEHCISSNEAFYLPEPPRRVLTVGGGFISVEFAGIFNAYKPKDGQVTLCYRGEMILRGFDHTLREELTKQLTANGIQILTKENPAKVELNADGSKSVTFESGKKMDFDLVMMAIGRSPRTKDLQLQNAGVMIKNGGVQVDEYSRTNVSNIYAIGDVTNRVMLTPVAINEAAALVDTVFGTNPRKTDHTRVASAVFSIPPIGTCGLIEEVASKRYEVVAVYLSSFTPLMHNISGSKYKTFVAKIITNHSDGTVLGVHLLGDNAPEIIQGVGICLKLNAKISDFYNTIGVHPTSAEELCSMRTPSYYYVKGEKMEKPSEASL

For the molecule `C[N+](C)(CCCN1c2ccccc2Sc2ccc(Cl)cc21)Cc1ccc(OCc2ccccc2)cc1`, on Trypanothione reductase [1], the midpoint of inhibition, the IC50, lay at 10.4 µM. Further, the Ki (in general, the dissociation constant of the complex between target and ligand, obtained from inhibition or displacement) on Trypanothione reductase [2] is 0.47 µM. In addition, in the assay on Trypanosoma brucei [3], the EC50 is 0.191 µg/mL and 350 nM.
As for `C[N+](C)(C)CCCN1c2ccccc2Sc2ccc(Cl)cc21`, the IC50 (usually the point on the concentration scale where inhibition reaches its midpoint) at Trypanothione reductase [1] came out at 28 µM. The affinity at Trypanothione reductase [2], expressed as Ki, was 1.1 µM.
Molecule `COc1ccc2c(C[N+](C)(C)CCCN3c4ccccc4Sc4ccc(Cl)cc43)cc(=O)oc2c1` yielded an IC50 on Trypanothione reductase [1] of 2.95 µM. The same molecule registered a Ki on Trypanothione reductase [2] of 0.56 µM. Besides, the EC50 in the assay with Trypanosoma brucei [3] was 3.11 µg/mL and 5.28 µM.
In the case of `C[N+](C)(CCCN1c2ccccc2Sc2ccc(Cl)cc21)CC1CCCCC1`, the values for the inhibition constant (Ki) (in [4]; at Trypanothione reductase [2]) were 2000 µM and 2.3 µM, respectively. At Trypanothione reductase [1], this molecule had an IC50 of 10.5 µM. Besides, in the assay on Trypanosoma brucei [3], the EC50 was 0.159 µg/mL and 320 nM.
In the assay on Trypanosoma brucei [5], `C[N+](C)(CCCN1c2ccccc2Sc2ccc(Cl)cc21)CC(=O)c1ccc2ccc3cccc4ccc1c2c34` registered an ED50 of 0.475 µg/mL.
Molecule `CC(C)(C)c1ccc(C[N+](C)(C)CCCN2c3ccccc3Sc3ccc(Cl)cc32)cc1` gave an IC50 at Trypanothione reductase [1] of 4.1 µM. On Trypanothione reductase [2], this molecule showed a Ki of 0.68 µM. In addition, testing at 1 µM in the assay with Trypanosoma cruzi [6] gave an inhibition of 59.2%. In addition, testing at 3 µM in the assay on Trypanosoma cruzi [7] gave an inhibition of 66.2%. Moreover, the EC50 is less than 1 µM with Trypanosoma cruzi [8]; 0.023 µg/mL and 42 nM in the assay with Trypanosoma brucei [3].
Turning to `C[N+](C)(CCCN1c2ccccc2Sc2ccc(Cl)cc21)Cc1cccc(Cl)c1`, the IC50 against Trypanothione reductase [1] stood at 6.6 µM. The same molecule returned a Ki at Trypanothione reductase [2] of 2.4 µM. For the same molecule, in the assay on Trypanosoma brucei [3], the EC50 was 0.245 µg/mL and 470 nM.
On to `C[N+](C)(CCCN1c2ccccc2Sc2ccc(Cl)cc21)Cc1ccc([N+](=O)[O-])cc1.[Cl-]`, for which the IC50 at Trypanothione reductase [1] was 17.9 µM. In addition, the Ki at Trypanothione reductase [2] was found to be 2.98 µM. Moreover, the EC50 in the assay with Trypanosoma brucei [3] was 0.348 µg/mL and 650 nM.
At Trypanothione reductase [1], `Cc1ccc(C[N+](C)(C)CCCN2c3ccccc3Sc3ccc(Cl)cc32)cc1` came in with an IC50 of 10.8 µM. This molecule also registered a Ki on Trypanothione reductase [2] of 1.8 µM. The EC50 in the assay with Trypanosoma brucei [3] was 0.205 µg/mL and 410 nM.
Turning to `Cc1ccc(C[N+](C)(C)CCCN2c3ccccc3Sc3ccc(Cl)cc32)cc1C`, the IC50 on Trypanothione reductase [1] is 3.9 µM. At Trypanothione reductase [2], this molecule returned a Ki of 0.47 µM.
As to `COc1cc(C[N+](C)(C)CCCN2c3ccccc3Sc3ccc(Cl)cc32)cc(OC)c1`, on Trypanothione reductase [1], half-maximal inhibition (IC50) required 5.4 µM. Besides, at Trypanothione reductase [2], the affinity corresponds to a Ki of 0.77 µM.
At Trypanothione reductase [1], `C[N+](C)(CCCN1c2ccccc2Sc2ccc(Cl)cc21)C(c1ccccc1)c1ccccc1` had an IC50 of 1.2 µM. The same molecule came in with a Ki on Trypanothione reductase [2] of 0.71 µM. Further, in the assay with Trypanosoma brucei [3], the EC50 was 0.035 µg/mL and 62 nM.
On to `C[N+](C)(CCCN1c2ccccc2Sc2ccc(Cl)cc21)CC(=O)C12CC3CC(CC(C3)C1)C2`, for which it took 12.8 µM to reach half-maximal inhibition against Trypanothione reductase [1] (IC50). Besides, on Trypanothione reductase [2], the affinity corresponds to a Ki of 1.23 µM.
At Trypanothione reductase [1], `C[N+](C)(CCCN1c2ccccc2Sc2ccc(Cl)cc21)Cc1ccc2ccccc2c1` registered an IC50 of 9.3 µM. The Ki at Trypanothione reductase [2] worked out at 1.55 µM. In the assay on Trypanosoma brucei [3], the EC50 was 0.068 µg/mL and 120 nM.
In turn, `C[N+](C)(CCCN1c2ccccc2Sc2ccc(Cl)cc21)Cc1ccccc1` came in with an IC50 at Trypanothione reductase [1] of 8.02 µM. The affinity at Trypanothione reductase [2] corresponds to a Ki of 1.3 µM.
Turning to `CN(C)CCCN1c2ccccc2Sc2ccc(Cl)cc21`, in assay [9], the NI result was “inactive”.
As for `C[N+](C)(CCCN1c2ccccc2Sc2ccc(Cl)cc21)Cc1ccc(Cl)cc1`, the inhibition constant Ki in assay [4] turned out to be 2200 µM; at Trypanothione reductase [2] it was 1.7 µM. The molecule also had an IC50 against Trypanothione reductase [1] of 12.7 µM. The EC50 in the assay on Trypanosoma brucei [3] is 0.675 µg/mL and 1.41 µM.
In turn, `C[N+](C)(CCCN1c2ccccc2Sc2ccc(Cl)cc21)Cc1ccc(Br)cc1` gave an IC50 at Trypanothione reductase [1] of 11.9 µM. Also, the Ki at Trypanothione reductase [2] turned out to be 1.5 µM. In the assay with Trypanosoma brucei [3], the EC50 is 0.508 µg/mL and 900 nM.
On Trypanothione reductase [1], `C[N+](C)(CCCN1c2ccccc2Sc2ccc(Cl)cc21)Cc1ccc(Cl)c(Cl)c1` gave an IC50 of 0.78 µM. The Ki on Trypanothione reductase [2] was found to be 0.12 µM. Further, the EC50 with Trypanosoma brucei [3] was 0.546 µg/mL and 1.07 µM.
As to `Cc1cc(C(=O)C[N+](C)(C)CCCN2c3ccccc3Sc3ccc(Cl)cc32)ccc1Cl`, the midpoint of inhibition against Trypanothione reductase [1], the IC50, lay at 8.6 µM. Further, affinity at Trypanothione reductase [2] was put at a Ki of 1.43 µM. Further, the EC50 in the assay with Trypanosoma brucei [3] was 0.159 µg/mL and 280 nM.
Molecule `C[N+](C)(CCCN1c2ccccc2Sc2ccc(Cl)cc21)Cc1c(F)c(F)c(F)c(F)c1F` returned an IC50 against Trypanothione reductase [1] of 10 µM. In addition, on Trypanothione reductase [2], the Ki was determined as 1.67 µM. Further, the EC50 with Trypanosoma brucei [3] was 1.48 µg/mL and 2.55 µM.
